Reference: publication PMC12107431 (Nucleic Acids Research, 2025)
Residue numbers refer to the chain shown, from its start. In names and notes the source's numbering stands. Several values for one entry are separate records, joined by “and”; a condition that tells them apart may be missing. Identical values can stand only once. No end group written: not given here.

T1: ETO2-NHR4 (Homo sapiens, UniProt O75081)
T1 sequence (O75081 551-597): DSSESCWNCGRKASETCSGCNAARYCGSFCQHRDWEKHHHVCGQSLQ

B1: (M)PPPLx4 (GATAD2A residues 177-284, four polyproline-leucine motifs) (peptide, UniProt Q86YP4 177-284, looked up)
chain: QKPTGSVGSTVTTPPPLVRGTQNIPAGKPSLQTSSARMPGSVIPPPLVRGGQQASSKLGPQASSQVVMPPLVRGAQQIHSIRQHSSTGPPPLLLAPRASVPSVQIQGQ
B2: (M)PPPLx4: bacterially expressed GATAD2A residues 177–284 with four (M)PPPL motifs and C-terminal Twin-Strep-tag (protein)
chain: B1 chain
modifications: left off: thioredoxin, N-terminal, cleaved | His6, N-terminal, cleaved | Twin-Strep-tag, C-terminal, state not stated
B3: ETO2-NHR3-4 (NHR3 and NHR4 domains of human ETO2, residues 480-597) (domain or fragment, UniProt O75081 480-597, looked up)
chain: GYVPEDIWRKAEEAVNEVKRQAMSELQKAVSDAERKAHELITTERAKMERALAEAKRQASEDALTVINQQEDSSESCWNCGRKASETCSGCNAARYCGSFCQHRDWEKHHHVCGQSLQ
B4: ETO2-NHR3-4 (V497I/A501L) (domain or fragment, human, UniProt O75081 480-597, looked up)
chain: B3 chain with V18I, A22L
B5: PPPLx2A (GATAD2A residues 177-235, first two motifs) (peptide, UniProt Q86YP4 177-235, looked up)
chain: QKPTGSVGSTVTTPPPLVRGTQNIPAGKPSLQTSSARMPGSVIPPPLVRGGQQASSKLG

Columns and labels:
ETO2-NHR3-4 [1] = test: ITC with ETO2-NHR3-4 in the presence of PKA; assay type: binding, human; conditions: ITC KD with vs without PKA (RIIα)
In short: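 ETO2-NHR3-4 (50 μM) is premixed at a 2:1 molar ratio with PKA (RII)α residues 1–45 (100 μM), both bacterially expressed and purified by Ni affinity, TEV cleavage and size exclusion. N-CoRx2A or PPPLx2A peptide (250 μM) is titrated in: 20 × 2 μL injections 180 s apart at 25 °C, in 25 mM Bis-Tris pH 7.2, 100 mM NaCl, 1 mM DTT, 50 μM ZnSO4. KD is fitted by software and reported as mean ± SD of two runs.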

NHR3 domain of ETO = conditions: PKA (RIIα) binding to NHR3 domain of ETO; cited from earlier work
ETO2-NHR4 [2] = target: T1, ETO2-NHR4; test: 15N-HSQC chemical shift perturbation titration; assay type: binding
[3] = target: B3; test: ITC
ETO2-NHR4 [4] = target: T1, ETO2-NHR4; test: Isothermal titration calorimetry; assay type: binding; conditions: all four motifs vs single motifs
ETO2-NHR3-4 [5] = test: Isothermal titration calorimetry; assay type: binding, human; conditions: ITC KD ratio
[6] = target: B1; test: ITC
SEC-MALS = target: the molecule itself; test: SEC-MALS
[7] = target: B3; test: ITC; remark: listed apart in the source

PPPLx2A: bacterially expressed GATAD2A residues 177–235, first two motifs (QKPTGSVGSTVTTPPPLVRGTQNIPAGKPSLQTSSARMPGSVIPPPLVRGGQQASSKLG; also: C-terminal Twin-Strep-tag, state not given here)
reduction of affinity for ETO2-NHR3-4 by PKA (RIIα) (ETO2-NHR3-4 [1]): approximately 10 fold

PKA (RIIα): cAMP-dependent protein kinase type II-alpha regulatory subunit; residues 1–45 used here
Kd (NHR3 domain of ETO): 0.128 µM

KYGASSQVVMPPLVRGAQQ-NH2 [MPPL-3]
Kd (ETO2-NHR4 [2]): 249 ± 3 µM

B1
Kd [3]: 3 µM

B2
increase of binding affinity compared to the individual binding sites (ETO2-NHR4 [4]): up to 10 fold | increase of binding affinity with ETO2-NHR3-4 compared to the NHR4 domain alone (ETO2-NHR3-4 [5]): 10 fold

DSSESCWNCGRKASETCSGCNAARYCGSFCQHRDWEKHHHVCGQSLQ (domain or fragment, UniProt O75081 551-597, looked up) [ETO2-NHR4 (NHR4 domain of human ETO2, residues 551-597)]
Kd [6]: 30 µM

B3
stoichiometry N (SEC-MALS): 2 and 4

B4
stoichiometry N (SEC-MALS): 4

B5
Kd [3]: 6 µM | KD in the presence of PKA (RIIα) [7]: 50 µM
